Measurements from different studies.
Lines come from different studies, so protocols differ.
ACHE: Acetylcholinesterase (ACHE, Homo sapiens, UniProt P22303)

SMILES	target	assay	conditions	measurement	value
CC(C)CC(=O)OC[C@H]1O[C@@](C#N)(c2ccc3c(N)ncnn23)[C@H](O)[C@@H]1O	ACHE	enzyme activity, inhibitor	20 µM	inhibition	3%
CCc1ccc(N2C(=O)/C(=C3/C(=O)N(C)c4ccc(Cl)cc43)NC2=S)cc1	ACHE	enzyme activity, inhibitor, Ellman	5 µM	inhibition	84%
CCCCC(=O)Nc1ccc(-c2ccc3ncn(CCC)c(=O)c3c2)cn1	Serine/threonine-protein kinase PknB (pknB, Mycobacterium tuberculosis, UniProt P9WI81)	binding, competition with immobilised ligand	0.5 µM	remaining binding	100%
COc1cc(/C=C/C(=O)O)ccc1OCc1cn(CC(=O)Nc2ccccc2[N+](=O)[O-])nn1	ACHE	enzyme activity, inhibitor, Ellman	40 µM	inhibition	22.1%
[2H]c1c([2H])c([C@]2([2H])CCCN2C(=O)C(C)(C)Oc2ccc3cn[nH]c3c2)c([2H])c([2H])c1C([2H])([2H])[2H]	Ephrin type-A receptor 2 (EPHA2, Homo sapiens, UniProt P29317)	binding, competition with immobilised ligand	1 µM	remaining binding	99%
COc1cc(/C=C/C(=O)O)ccc1OCc1cn(CC(=O)Nc2ccccc2C)nn1	ACHE	enzyme activity, inhibitor, Ellman	40 µM	inhibition	30.9%
C1CO1.C=O.CC(C)(C)CC(C)(C)c1ccc(O)cc1	Mitogen-activated protein kinase 3 (MAPK3, Homo sapiens, UniProt P27361)	enzyme activity, inhibitor, ADP detection	10 µM	inhibition	45.2%
COc1cc(/C=C/C(=O)O)ccc1OCc1cn(CC(=O)Nc2ccc(C)cc2)nn1	ACHE	enzyme activity, inhibitor, Ellman	40 µM	inhibition	46%
CN1C(=O)/C(=N\Nc2ncc(-c3cc4ccccc4oc3=O)s2)c2cc(Cl)ccc21	ACHE	enzyme activity, inhibitor, Ellman	1 µM	inhibition	90%
